# pKi: −log10 of the molar value. Activity calls are given as the source filed them. The calls are words filed in the database; no cut-off is given here.
# What was measured:
# Cannabinoid receptor 2 = Cannabinoid receptor 2 (Homo sapiens, UniProt P34972); assay: Displacement of [3H]CP-55940 from human recombinant CB2 receptor expressed in HEK cells; assay type: cell-based, HEK293
# Cannabinoid receptor 1 = Cannabinoid receptor 1 (Homo sapiens, UniProt P21554); assay: biochemical; assay type: cell-based, HEK293
# Homo sapiens = species: Homo sapiens; assay: Selectivity index, ratio of Ki for human recombinant CB1 receptor to Ki for human recombinant CB2 receptor
# [1] = Cytotoxicity against human HepG2 cells assessed as cell viability at 1 uM after 72 hrs by MTT assay; assay type: cell-based; settings: read-out: Activity
# How it was run: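 HepG2 cells in DMEM with 10% FBS at 37 °C and 5% CO2 were seeded at 1 × 10⁵ per well and left to attach for 24 h. Compound was added at 1 μM final, diluted from a 1 mM DMSO stock, for 72 h. MTT was then added for 4 h at 37 °C, formazan was dissolved in DMSO and read at 540 nm. Viability = A(test)/A(medium-only control) × 100.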
# Mus musculus [2] = assay: Antinociceptive activity in ip dosed mouse assessed as reduction of formalin-induced nocifensive response administered 15 mins before formalin challenge measured first phase of 0 to 10 mins; assay type: functional; settings: read-out: MED
# How it was run: (§1)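 Mice received compound ip at 1, 3 or 6 mg/kg (or vehicle) 15 min before formalin (1.25% in saline, 30 μL) was injected into the dorsal hindpaw. An observer blind to treatment timed lifting, favoring, licking, shaking and flinching of the injected paw over 0–10 min (early phase) and 20–60 min (late phase). n = 8–10 per group, one treatment per animal. Means ± SEM, ANOVA with Dunnett's test.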
# Mus musculus [3] = assay: Antinociceptive activity in mouse assessed as reduction of formalin-induced nocifensive response at 3 mg/kg, ip administered 15 mins before formalin challenge measured second phase of 20 to 60 mins; assay type: functional, organism-based; set-up: dose 3 mg/kg; how it was run: as §1
# COS-7 = assay: Inhibition of MAGL in african green monkey COS7 cells assessed as [14C]-2-arachidonoyl-glycerol hydrolysis up to 10 uM; assay type: cell-based; settings: Chlorocebus aethiops
# How it was run: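 COS-7 cell MAGL-like activity measured as hydrolysis of [¹⁴C]-2-arachidonoyl-glycerol, with compound tested at 0.1, 1, 5 and 10 μM.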
# Mus musculus [4] = assay: Antinociceptive activity in mouse assessed as reduction of formalin-induced nocifensive response at 3 mg/kg, ip administered 15 mins before formalin challenge measured first phase of 0 to 10 mins in presence of CB2 receptor antagonist 1 mg/kg, ip of AM630; assay type: functional, organism-based
# How it was run: (§2)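 Formalin paw test in mice. AM630 (1 mg/kg, ip) was given 5 min before the compound, and the compound was given ip 15 min before intraplantar-dorsal formalin (1.25% in saline, 30 μL). A blinded observer timed paw lifting, favoring, licking, shaking and flinching at 0–10 and 20–60 min. n = 8–10 per group. Means ± SEM, ANOVA with Dunnett's test.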
# [5] = biological target: T1, Fatty-acid amide hydrolase 1 (Rattus norvegicus) (UniProt P97612); assay: Inhibition of rat brain FAAH assessed as [14C]-anandamide hydrolysis up to 10 uM
# T1 sequence (whole entry): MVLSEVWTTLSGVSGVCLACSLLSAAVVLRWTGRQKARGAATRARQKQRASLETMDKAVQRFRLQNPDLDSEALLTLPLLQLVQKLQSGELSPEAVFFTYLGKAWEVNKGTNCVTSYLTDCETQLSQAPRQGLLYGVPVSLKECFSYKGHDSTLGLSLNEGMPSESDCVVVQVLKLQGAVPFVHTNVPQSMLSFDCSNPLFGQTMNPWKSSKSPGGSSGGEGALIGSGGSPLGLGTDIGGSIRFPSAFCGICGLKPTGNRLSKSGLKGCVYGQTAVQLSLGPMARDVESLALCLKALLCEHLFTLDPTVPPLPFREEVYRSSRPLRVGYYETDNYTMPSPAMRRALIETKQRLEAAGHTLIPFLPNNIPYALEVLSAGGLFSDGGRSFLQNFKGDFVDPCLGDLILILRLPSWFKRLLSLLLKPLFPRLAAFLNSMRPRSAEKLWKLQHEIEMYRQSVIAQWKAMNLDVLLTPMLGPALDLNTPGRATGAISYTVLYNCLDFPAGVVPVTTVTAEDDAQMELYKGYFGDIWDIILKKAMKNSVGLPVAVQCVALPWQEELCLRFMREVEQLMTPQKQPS
# How it was run: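 Hydrolysis of [¹⁴C]-anandamide by rat brain FAAH-like activity, with compound at 0.1, 1, 5 and 10 μM.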
# Mus musculus [6] = assay: Antinociceptive activity in mouse assessed as reduction of formalin-induced nocifensive response at 3 mg/kg, ip administered 15 mins before formalin challenge measured first phase of 0 to 10 mins; assay type: functional, organism-based; set-up: dose 3 mg/kg; how it was run: as §1
# Mus musculus [7] = assay: Antinociceptive activity in mouse assessed as reduction of formalin-induced nocifensive response at 6 mg/kg, ip administered 15 mins before formalin challenge measured second phase of 20 to 60 mins in presence of CB2 receptor antagonist 1 mg/kg, ip of AM630; assay type: functional, organism-based; how it was run: as §2
# Mus musculus [8] = assay: Antinociceptive activity in mouse assessed as reduction of formalin-induced nocifensive response at 6 mg/kg, ip administered 15 mins before formalin challenge measured second phase of 20 to 60 mins; assay type: functional, organism-based; set-up: dose 6 mg/kg; how it was run: as §1
# Chain of Cannabinoid receptor 2 (P34972 whole entry): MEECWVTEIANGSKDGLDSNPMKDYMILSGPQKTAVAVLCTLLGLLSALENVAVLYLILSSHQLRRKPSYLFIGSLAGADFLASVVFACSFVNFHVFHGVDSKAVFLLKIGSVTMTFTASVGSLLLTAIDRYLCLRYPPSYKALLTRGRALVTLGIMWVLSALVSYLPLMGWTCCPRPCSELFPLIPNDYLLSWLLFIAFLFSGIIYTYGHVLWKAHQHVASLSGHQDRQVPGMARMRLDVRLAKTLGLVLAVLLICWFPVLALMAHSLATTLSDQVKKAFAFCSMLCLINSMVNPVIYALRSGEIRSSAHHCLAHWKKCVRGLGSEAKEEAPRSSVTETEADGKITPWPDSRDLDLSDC
# Chain of Cannabinoid receptor 1 (P21554 whole entry): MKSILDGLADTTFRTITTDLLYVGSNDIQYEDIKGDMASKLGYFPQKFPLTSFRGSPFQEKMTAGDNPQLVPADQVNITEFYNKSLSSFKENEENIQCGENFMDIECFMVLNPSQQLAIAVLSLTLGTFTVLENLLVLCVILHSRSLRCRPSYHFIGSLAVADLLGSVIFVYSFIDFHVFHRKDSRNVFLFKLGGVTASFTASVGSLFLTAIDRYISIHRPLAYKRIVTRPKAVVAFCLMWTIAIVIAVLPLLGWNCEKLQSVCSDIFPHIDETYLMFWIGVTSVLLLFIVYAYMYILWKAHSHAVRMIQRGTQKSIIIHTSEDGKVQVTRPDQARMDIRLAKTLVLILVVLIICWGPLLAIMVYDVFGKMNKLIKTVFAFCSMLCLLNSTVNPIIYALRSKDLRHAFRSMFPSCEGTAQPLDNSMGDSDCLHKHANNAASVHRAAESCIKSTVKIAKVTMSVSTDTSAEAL
SMILES,pKi (Cannabinoid receptor 2),pKi (Cannabinoid receptor 1),Ratio Ki (Homo sapiens),"viability at 72 h, 1 µM [1] [%]",also measured
CCCCCn1cc(C(=O)NC23CC4CC(CC(C4)C2)C3)c(=O)c2cc(-c3ccccc3)cc(OC)c21,6.37,< 5.00,> 23,> 95,
CCCCCOc1cccc2c(=O)c(C(=O)NC34CC5CC(CC(C5)C3)C4)c[nH]c12,,,4.3,,
CCCCCn1cc(C(=O)NC23CC4CC(CC(C4)C2)C3)c(=O)c2cc(-c3ccco3)cc(OC)c21,8.07,< 5.00,> 1180,> 95,minimal effective dose (Mus musculus [2]): 1 mg/kg; Activity (Mus musculus [3]): Active; inhibition (COS-7): inactive; Activity (Mus musculus [4]): inactive; inhibition [5]: inactive
CCCCCn1c(=O)c(C(=O)NC23CC4CC(CC(C4)C2)C3)c(O)c2cc(Br)ccc21,7.53,< 5.00,> 340,> 95,Activity (Mus musculus [3]): Active; Activity (Mus musculus [6]): Active; inhibition (COS-7): inactive; Activity (Mus musculus [4]): inactive; inhibition [5]: inactive
CCCCCn1cc(C(=O)NC23CC4CC(CC(C4)C2)C3)c(=O)c2cccc([N+](=O)[O-])c21,9.00,6.70,200,,
CCC1COc2cccc3c(=O)c(C(=O)NC45CC6CC(CC(C6)C4)C5)cn1c23 (stereo not given),8.16,6.00,145,> 95,minimal effective dose (Mus musculus [2]): 1 mg/kg; Activity (Mus musculus [3]): Active; inhibition (COS-7): inactive; Activity (Mus musculus [4]): Active; inhibition [5]: inactive
CCCCCn1c(=O)c(C(=O)NC23CC4CC(CC(C4)C2)C3)c(O)c2cc(-c3ccco3)ccc21,7.82,6.57,18,> 95,
CCCCCOc1cccc2c(O)c(C(=O)NC34CC5CC(CC(C5)C3)C4)cnc12,7.22,6.59,,> 95,
O=C(NC12CC3CC(CC(C3)C1)C2)c1cnc2c(-c3ccccc3)cccc2c1O,6.66,< 5.00,,> 95,
CCCCc1[nH]c2ccc(-c3ccco3)cc2c(=O)c1C(=O)NC12CC3CC(CC(C3)C1)C2,6.88,< 5.00,> 75,> 95,
CCCCCn1cc(C(=O)NC23CC4CC(CC(C4)C2)C3)c(=O)c2cccc(OC)c21,9.22,< 5.00,> 16700,> 95,Activity (Mus musculus [7]): Active; Activity (Mus musculus [8]): Active; inhibition (COS-7): inactive; inhibition [5]: inactive
COc1cccc2c(O)c(C(=O)NC34CC5CC(CC(C5)C3)C4)cnc12,5.46,< 5.00,,,
COc1cccc2c(=O)c(C(=O)NC34CC5CC(CC(C5)C3)C4)c[nH]c12,,,> 2.9,,
CCCCc1[nH]c2ccc(Br)cc2c(=O)c1C(=O)NC12CC3CC(CC(C3)C1)C2,5.93,< 5.00,> 8,,
CCCCCn1cc(C(=O)NC23CC4CC(CC(C4)C2)C3)c(=O)c2cc(Br)cc(OC)c21,7.64,< 5.00,> 437,> 95,
CCCCCn1cc(C(=O)NC23CC4CC(CC(C4)C2)C3)c(=O)c2cccc(C)c21,9.15,< 5.00,> 2040,> 95,
CCCCCn1c(=O)c(C(=O)NC23CC4CC(CC(C4)C2)C3)cc2ccccc21,9.70,7.50,157,,
O=C(NC12CC3CC(CC(C3)C1)C2)c1c[nH]c2c(-c3ccccc3)cccc2c1=O,,,45,,
